The record followed here is ChEMBL document CHEMBL4811313, “Himalaquinones A-G, Angucyclinone-Derived Metabolites Produced by the Himalayan Isolate Streptomyces sp. PU-MM59” (J Nat Prod, 2021).

Calls of active or inactive are those of the source. No cut-off for these calls is given here.

Usually IC50 stands for the midpoint of a concentration-inhibition curve.

Data set [1] can be described thus: Toxicity in axolotl embryo at 10 uM after 7 days by tail regeneration assay. To be noted: ambystoma mexicanum, 168 h, time 7 day. In outline:
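Stage 42 axolotl embryos were hatched manually, anesthetized with benzocaine and given 2 mm tail amputations. They were reared at 18–19 °C in artificial pond water with compound (10 μM; one compound at 1.0 μM) in 0.1% final DMSO. Regeneration was imaged at 0 and 7 days postamputation. DMSO was the negative control and geldanamycin the positive control.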

The test system of data set [2] is A549. Nature of the data set: Cytotoxicity against human A549 cells assessed as reduction in cell viability after 72 hrs by resazurin dye based fluorescence analysis. The data set is classed as functional. To be noted: A549, 72 h. In outline:
(§1)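 A549 (non-small-cell lung) and PC3 (prostate) human cancer cells from ATCC. Viability was read after 72 h, in triplicate. Runs were either a single 80 μM concentration or a dose-response. Actinomycin D served as the positive control.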
For orientation: Resazurin is reduced to fluorescent resorufin, in cell work by metabolically active cells.

Data set [3] relates to PC-3. Nature of the data set: Cytotoxicity against human PC3 cells assessed as reduction in cell viability after 72 hrs by resazurin dye based fluorescence analysis. The data set is classed as functional. To be noted: PC-3, 72 h. An outline of the steps: as §1
In data set [4] the target is Eukaryotic translation initiation factor 4E-binding protein 1 (Homo sapiens) (UniProt Q13541). Nature of the data set: Inhibition of 4E-BP1 phosphorylation in human HCT116 cells at 2 uM after 6 hrs by Western blot analysis. It is filed as cell-based. To be noted: HCT-116. In outline: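 HCT116 cells were treated 6 h with 2 μM compound or with DMSO as negative control. Lysate was run on SDS-PAGE, blotted to PVDF and probed for phospho-4E-BP1 (Thr37/46, Ser65, Thr70), with chemiluminescent detection.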
Chain of Eukaryotic translation initiation factor 4E-binding protein 1 (Homo sapiens) (Q13541 whole entry): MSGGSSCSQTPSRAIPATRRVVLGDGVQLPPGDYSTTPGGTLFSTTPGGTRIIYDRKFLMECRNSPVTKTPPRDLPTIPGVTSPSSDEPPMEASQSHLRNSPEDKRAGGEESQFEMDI
(A western blot detects proteins with antibodies after separation by electrophoresis.)

The subject of the next data set is Staphylococcus aureus. In words: Antibacterial activity against Staphylococcus aureus ATCC 6538 at <= 133 uM incubated for 16 hrs. It is filed as functional, organism-based. As to conditions: dose microM <=133, time 16.0 hrs. In outline: (§2)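 Microbial strains from ATCC or NRRL, tested in triplicate with a top concentration of 133 μM. Positive controls were kanamycin and ampicillin (S. aureus, M. luteus, S. enterica, E. coli) and amphotericin B (S. cerevisiae).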

A further data set relates to Micrococcus luteus. Nature of the data set: Antibacterial activity against Micrococcus luteus NRRL B-287 at <= 133 uM incubated for 16 hrs. It is filed as functional, organism-based. As to conditions: dose microM <=133, time 16.0 hrs. In outline: as §2
The subject of the next data set is Bacillus spizizenii. Nature of the data set: Antibacterial activity against Bacillus subtilis ATCC 6633 at <= 133 uM incubated for 16 hrs. It is filed as functional, organism-based. As to conditions: dose microM <=133, time 16.0 hrs. An outline of the steps: as §2
The subject of the next data set is Mycolicibacterium aurum. In words: Antibacterial activity against Mycobacterium aurum ATCC 23366 at <= 133 uM incubated for 16 hrs. The data set is classed as functional, organism-based. To be noted: dose microM <=133, time 16.0 hrs. In outline:
as §2

The next data set has as its system Escherichia coli. In words: Antibacterial activity against Escherichia coli NRRL B-3708 at <= 133 uM incubated for 16 hrs. It is filed as functional, organism-based. To be noted: dose microM <=133, time 16.0 hrs. In outline: as §2
Another data set relates to Salmonella enterica. In words: Antibacterial activity against Salmonella enterica ATCC 10708 at <= 133 uM incubated for 16 hrs. The data set is classed as functional, organism-based. As to conditions: dose microM <=133, time 16.0 hrs. An outline of the steps:
as §2

A further data set has as its system Saccharomyces cerevisiae. Nature of the data set: Antifungal activity against Saccharomyces cerevisiae ATCC 204508 at <= 133 uM after 16 hrs. It is filed as functional, organism-based. As to conditions: dose microM <=133, time 16.0 hrs. An outline of the steps:
as §2

Data set [5] deals with A549. In words: Cytotoxicity against human A549 cells assessed as reduction in cell viability at 80 uM after 72 hrs by resazurin dye based fluorescence analysis. It is filed as functional. In outline: as §1
The subject of data set [6] is PC-3. Nature of the data set: Cytotoxicity against human PC3 cells assessed as reduction in cell viability at 80 uM after 72 hrs by resazurin dye based fluorescence analysis. It is filed as functional. In outline: as §1

In the case of `C[C@@H]1O[C@@H](O[C@H]2CC[C@H](O[C@@]3(C)CC(=O)[C@]4(O)C5=C(C=C[C@]4(O)C3)C(=O)c3c(ccc([C@H]4C[C@@H](O)[C@H](O[C@@H]6O[C@@H](C)C(=O)C=C6N)[C@@H](C)O4)c3O)C5=O)O[C@H]2C)C=CC1=O` [SAQUAYAMYCIN I], the Activity result in data set [1] is listed as “Non-Toxic”.
In the case of `C[C@@H]1O[C@@H](O[C@H]2CC[C@H](O[C@@]3(C)CC(=O)[C@]4(O)C5=C(C=C[C@]4(O)C3)C(=O)c3c(ccc([C@H]4C[C@@H](O)[C@H](O[C@H]6CC[C@H](O)[C@H](C)O6)[C@@H](C)O4)c3O)C5=O)O[C@H]2C)C=CC1=O` [SAQUAYAMYCIN K], the IC50 in the data set with A549 [2] and in the data set with PC-3 [3] was under 500 nM in each case. Also, the inhibition result in [4] was “Active”.
As to `Cc1cc(O)c2c(c1)C[C@@H](O)C1=C2C(=O)c2cccc(O[C@H]3C[C@@H](O)[C@H](O[C@H]4C[C@@H](O[C@H]5CC[C@H](O[C@H]6C[C@@H](O)[C@H](O[C@H]7C[C@@H](O)[C@H](O)[C@@H](C)O7)[C@@H](C)O6)[C@H](C)O5)[C@H](O)[C@@H](C)O4)[C@@H](C)O3)c2C1=O` [LANDOMYCIN V], the Activity entry in data set [1] is on record as “Toxic”.
As to `COc1cccc2c1C(=O)c1cc(O)c(/C=C(/C)CC(=O)O)c(O)c1C2=O`, the result with Staphylococcus aureus, with Micrococcus luteus, with Bacillus spizizenii, with Mycolicibacterium aurum, with Escherichia coli and with Salmonella enterica was inactive. Moreover, the result in the data set on Saccharomyces cerevisiae, in the data set with A549 [5] and in the data set on PC-3 [6] was inactive.
Consider `Cc1cc(O)c2c3c(ccc2c1)C(=O)c1c(O[C@H]2C[C@@H](O)[C@H](O[C@H]4C[C@@H](O[C@H]5CC[C@H](O[C@H]6CC[C@H](O[C@H]7C[C@@H](O[C@H]8CC[C@H](O)[C@H](C)O8)[C@H](O)[C@@H](C)O7)[C@@H](C)O6)[C@H](C)O5)[C@H](O)[C@@H](C)O4)[C@@H](C)O2)cccc1C3=O`, for which the IC50 in the data set with A549 [2] and with PC-3 [3] was under 500 nM each time. Further, the inhibition entry in [4] was “Active”.
On to `C[C@@H]1O[C@@H](O[C@H]2CC[C@H](O[C@@]3(C)CC(=O)[C@]4(O)C5=C(C=C[C@]4(O)C3)C(=O)c3c(ccc([C@H]4C[C@H]6O[C@H]7CC(=O)[C@H](C)O[C@H]7O[C@H]6[C@@H](C)O4)c3O)C5=O)O[C@H]2C)C=CC1=O`, for which the IC50 in the data set with A549 [2] and in the data set with PC-3 [3] was under 500 nM throughout. In data set [4], the inhibition entry was “Active”.
Turning to `C/C(=C/c1c(O)cc2c(c1O)C(=O)c1cccc(O)c1C2=O)CC(=O)O`, the result in the data set on Staphylococcus aureus, with Micrococcus luteus, with Bacillus spizizenii, in the data set on Mycolicibacterium aurum, in the data set with Escherichia coli and in the data set with Salmonella enterica was inactive. Also, the outcome in the data set on Saccharomyces cerevisiae, in the data set with A549 [5] and in the data set with PC-3 [6] was inactive.
With `Cc1cc(O)c2c(c1)C[C@@H](O)C1=C2C(=O)c2c(O)ccc(O[C@H]3C[C@@H](O)[C@H](O[C@H]4C[C@@H](O[C@H]5CC[C@H](O[C@H]6C[C@@H](O)[C@H](O[C@H]7C[C@@H](O[C@H]8CC[C@H](O)[C@H](C)O8)[C@H](O)[C@@H](C)O7)[C@@H](C)O6)[C@H](C)O5)[C@H](O)[C@@H](C)O4)[C@@H](C)O3)c2C1=O` [LANDOMYCIN A], the IC50 in the data set with A549 [2] and in the data set on PC-3 [3] was under 500 nM each time. For the same compound, the inhibition entry in [4] is “Active”.
On to `Cc1cc(O)c2c3c(ccc2c1)C(=O)c1c(O[C@H]2C[C@@H](O)[C@H](O[C@H]4C[C@@H](O)[C@H](O)[C@@H](C)O4)[C@@H](C)O2)cccc1C3=O` [LANDOMYCIN O], for which the Activity result in data set [1] is given as “Toxic”.
As for `C[C@@H]1O[C@@H](O[C@H]2CC[C@H](O[C@@]3(C)CC(=O)[C@]4(O)C5=C(C=C[C@]4(O)C3)C(=O)c3c(ccc([C@H]4C[C@H]6O[C@H]7CC(=O)[C@H](C)O[C@H]7O[C@H]6[C@@H](C)O4)c3O)C5=O)O[C@H]2C)C(N)=CC1=O`, in data set [1], the Activity result was “Non-Toxic”.
On the same count and under the same terms, next, `C[C@@H]1O[C@@H](O[C@H]2CC[C@H](O[C@@]3(C)CC(=O)[C@]4(O)C5=C(C=C[C@]4(O)C3)C(=O)c3c(ccc([C@H]4C[C@@H](O)[C@H](O)[C@@H](C)O4)c3O)C5=O)O[C@H]2C)C=CC1=O` [SAQUAYAMYCIN G]: “Non-Toxic”.
In the case of `C[C@@H]1O[C@H]2O[C@H]3[C@@H](C)O[C@@H](c4ccc5c(c4O)C(=O)C4=C(C5=O)[C@@]5(O)C(=O)C[C@](C)(O[C@H]6CC[C@H](O[C@H]7CC[C@H](O)[C@H](C)O7)[C@H](C)O6)C[C@@]5(O)C=C4)C[C@H]3O[C@H]2CC1=O`, the IC50 in the data set on A549 [2] and in the data set on PC-3 [3] was under 500 nM throughout. Moreover, the inhibition result in [4] is “Active”. Moreover, the Activity result in data set [1] was “Non-Toxic”.
Turning to `C[C@@H]1O[C@@H](O[C@@H]2C[C@H](c3ccc4c(c3O)C(=O)C3=C(C4=O)[C@@]4(O[C@H]5CC[C@H](O)[C@H](C)O5)C(=O)C[C@](C)(O)C[C@@]4(O)C=C3)O[C@H](C)[C@H]2O)CC[C@@H]1O[C@H]1C[C@@H](O)[C@H](O)[C@@H](C)O1`, in data set [1], the Activity result is “Non-Toxic”.
Same read-out and setting: next, `Cc1cc(O)c2c3c(ccc2c1)C(=O)c1c(O[C@H]2C[C@@H](O)[C@H](O[C@H]4C[C@@H](O[C@H]5CC[C@H](O[C@H]6C[C@@H](O)[C@H](O[C@H]7C[C@@H](O)[C@H](O)[C@@H](C)O7)[C@@H](C)O6)[C@H](C)O5)[C@H](O)[C@@H](C)O4)[C@@H](C)O2)cccc1C3=O` [LANDOMYCIN M]: “Toxic”; `C[C@@H]1O[C@H]2O[C@H]3[C@@H](C)O[C@@H](c4ccc5c(c4O)C(=O)C4=C(C5=O)[C@@]5(O)C(=O)C[C@](C)(O)C[C@@]5(O)C=C4)C[C@H]3O[C@H]2CC1=O`: “Non-Toxic”.
Regarding `Cc1cc(O)c2c(c1)C[C@@H](O)C1=C2C(=O)c2cccc(O[C@H]3C[C@@H](O)[C@H](O[C@H]4C[C@@H](O[C@H]5CC[C@H](O[C@H]6CC[C@H](O[C@H]7C[C@@H](O[C@H]8CC[C@H](O)[C@H](C)O8)[C@H](O)[C@@H](C)O7)[C@@H](C)O6)[C@H](C)O5)[C@H](O)[C@@H](C)O4)[C@@H](C)O3)c2C1=O`, the half-maximal inhibitory concentration (IC50) with A549 [2] and in the data set with PC-3 [3] was under 500 nM throughout. The inhibition entry in [4] is “Active”.
`COc1cccc2c1C(=O)C1=C(C2=O)c2c(O)cc(C)cc2[C@@H](O)[C@H]1O`: the outcome in the data set on Staphylococcus aureus, in the data set with Micrococcus luteus, in the data set on Bacillus spizizenii, with Mycolicibacterium aurum, in the data set on Escherichia coli and in the data set with Salmonella enterica was inactive. Moreover, in the data set with Saccharomyces cerevisiae, the outcome was inactive. Besides, the figures for the IC50 in the data set with A549 [2] and in the data set on PC-3 [3] were 1880 nM and 320 nM, respectively. Also, the inhibition result in [4] is “inactive”. For the same compound, the Activity entry in data set [1] is reported as “Non-Toxic”.
